Reference: ChEMBL document CHEMBL1145972, “In vitro and in vivo characterization of 3-[2-[6-(2-tert-butoxyethoxy)pyridin-3-yl]-1H-imidazol-4-yl]benzonitrile hydrochloride salt, a potent and selective NPY5 receptor antagonist” (J Med Chem, 2003)

Experiments:
HMCB cell line = test: Inhibitory activity against calcium mobilization in NPY5 transfected human bowes melanoma cell line.; assay type: functional, cell-based
Outline: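 Ca2+ mobilization read-out in human Bowes melanoma (HMCB) cells transfected with NPY5.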

[1] = t1/2 in the plasma of male wistar rats; assay type: ADME, organism-based; details: rat
Outline: (§1)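 Male Wistar rats with jugular vein cannula, free access to food and water, given 30 mg/kg by oral gavage in 30% w/v β-cyclodextrin. Plasma, whole brain and CSF sampled over a time course (through 6–8 h); one animal per time point.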

[2] = molecular target: T1, Neuropeptide Y receptor type 1 (Homo sapiens, UniProt P25929); test: Inhibitory activity against Neuropeptide Y receptor type 1
T1 sequence (P25929 whole entry): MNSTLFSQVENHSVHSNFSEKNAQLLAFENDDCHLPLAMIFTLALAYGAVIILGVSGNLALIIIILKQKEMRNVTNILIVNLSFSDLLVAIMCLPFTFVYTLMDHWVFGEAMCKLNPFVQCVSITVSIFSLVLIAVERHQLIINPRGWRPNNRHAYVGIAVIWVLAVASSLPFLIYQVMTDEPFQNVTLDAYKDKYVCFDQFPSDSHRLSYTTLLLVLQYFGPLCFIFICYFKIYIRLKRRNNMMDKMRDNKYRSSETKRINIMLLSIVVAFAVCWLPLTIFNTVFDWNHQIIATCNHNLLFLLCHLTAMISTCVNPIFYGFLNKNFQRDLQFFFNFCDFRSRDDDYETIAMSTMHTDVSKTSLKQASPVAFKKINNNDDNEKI
Outline: (§2)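 Cloned human chimeric NPY receptors, displacement of [125I]PYY radioligand.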

[3] = molecular target: T2, Neuropeptide Y receptor type 5 (Homo sapiens, UniProt Q15761); test: Binding affinity to the human Neuropeptide Y receptor type 5 was determined using [125I]- [PYY] as radioligand
T2 sequence (Q15761 whole entry): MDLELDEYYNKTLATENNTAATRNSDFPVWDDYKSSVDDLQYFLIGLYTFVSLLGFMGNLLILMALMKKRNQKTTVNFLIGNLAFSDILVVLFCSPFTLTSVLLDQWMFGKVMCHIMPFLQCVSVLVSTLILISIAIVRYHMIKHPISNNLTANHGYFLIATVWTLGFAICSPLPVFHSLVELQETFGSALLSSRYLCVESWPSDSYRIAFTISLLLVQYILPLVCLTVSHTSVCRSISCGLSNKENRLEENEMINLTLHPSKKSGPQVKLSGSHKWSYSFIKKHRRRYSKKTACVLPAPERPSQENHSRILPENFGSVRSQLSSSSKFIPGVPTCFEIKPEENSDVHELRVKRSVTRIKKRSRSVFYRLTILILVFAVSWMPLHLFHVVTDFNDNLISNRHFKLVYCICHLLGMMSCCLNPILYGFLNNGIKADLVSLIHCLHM
Outline: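 Radioligand displacement binding on cloned human chimeric NPY5 receptors, with [125I]PYY as the labelled ligand.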

[4] = tmax in the CSF of male wistar rats; assay type: ADME, organism-based, Cerebrospinal fluid; details: rat; outline: as §1
[5] = t1/2 in the brain of male wistar rats; assay type: ADME, organism-based; details: rat; outline: as §1
[6] = t1/2 in the CSF of male wistar rats; assay type: ADME, organism-based, Cerebrospinal fluid; details: rat; outline: as §1
[7] = molecular target: T3, Neuropeptide Y receptor type 5 (Rattus norvegicus, UniProt Q63634); test: Binding affinity to the rat Neuropeptide Y receptor type 5 was determined using [125I]- [Leu31,Pro34]PYY as radioligand
T3 sequence (Q63634 whole entry): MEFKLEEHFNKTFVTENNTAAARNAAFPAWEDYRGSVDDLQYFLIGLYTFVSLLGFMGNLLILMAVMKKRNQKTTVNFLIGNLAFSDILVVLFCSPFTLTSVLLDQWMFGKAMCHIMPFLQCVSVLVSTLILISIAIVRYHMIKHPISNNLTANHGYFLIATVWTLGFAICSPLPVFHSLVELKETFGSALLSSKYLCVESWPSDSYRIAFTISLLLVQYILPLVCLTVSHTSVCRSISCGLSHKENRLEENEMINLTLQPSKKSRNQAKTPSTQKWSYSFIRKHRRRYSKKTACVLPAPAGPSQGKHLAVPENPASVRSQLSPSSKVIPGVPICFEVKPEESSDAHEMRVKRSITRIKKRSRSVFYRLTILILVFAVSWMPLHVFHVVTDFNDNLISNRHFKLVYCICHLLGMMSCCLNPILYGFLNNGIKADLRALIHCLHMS
Outline: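 Whole rat brain membranes; radioligand [125I][Leu31,Pro34]PYY, with 1 μM BIBP3226 present to block NPY-1 receptors.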

[8] = Cmax in the brain of male wistar rats; assay type: ADME, organism-based; details: rat; outline: as §1
[9] = tmax in the brain of male wistar rats; assay type: ADME, organism-based; details: rat; outline: as §1
[10] = tmax in the plasma of male wistar rats; assay type: ADME, organism-based; details: rat; outline: as §1
[11] = molecular target: T4, Neuropeptide Y receptor type 2 (Homo sapiens, UniProt P49146); test: Inhibitory activity against Neuropeptide Y receptor type 2; outline: as §2
T4 sequence (P49146 whole entry): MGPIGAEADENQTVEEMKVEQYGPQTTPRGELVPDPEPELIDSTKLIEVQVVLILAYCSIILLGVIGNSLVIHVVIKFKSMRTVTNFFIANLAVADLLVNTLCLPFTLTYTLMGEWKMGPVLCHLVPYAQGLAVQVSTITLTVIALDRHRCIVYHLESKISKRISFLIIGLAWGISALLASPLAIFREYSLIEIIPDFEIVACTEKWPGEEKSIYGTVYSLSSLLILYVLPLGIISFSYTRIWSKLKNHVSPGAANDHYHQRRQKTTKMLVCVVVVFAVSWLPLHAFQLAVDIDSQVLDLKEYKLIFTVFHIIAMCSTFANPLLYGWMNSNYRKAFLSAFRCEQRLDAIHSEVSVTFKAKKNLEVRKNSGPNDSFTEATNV

[12] = Cmax in the plasma of male wistar rats; assay type: ADME, organism-based; details: rat; outline: as §1
[13] = Cmax in the CSF of male wistar rats; assay type: ADME, organism-based, Cerebrospinal fluid; details: rat; outline: as §1

Structure (SMILES): CC(C)(C)OCCOc1ccc(-c2nc(-c3cccc(C#N)c3)c[nH]2)cn1
- IC50 (HMCB cell line): 0.4 nM
- half-life [1]: 66 min
- IC50 [2]: > 1000 nM
- Ki [3]: 1.2 nM
- Tmax [4]: 30 min
- half-life [5]: 66 min
- half-life [6]: 96 min
- Ki [7]: 1.7 nM
- Cmax [8]: 8.55 µM
- Tmax [9]: 30 min
- Tmax [10]: 30 min
- IC50 [11]: > 1000 nM
- Cmax [12]: 4.42 µM
- Cmax [13]: 0.213 µM
